# Only some compounds are listed: those with a hit (about 1.5% of all), similar ones and a draw of the others.
# DAGLB inhibitor: DAGLB lipase inhibitors, primary screen, biochemical, fluorescence, HTS | Diacylglycerol lipase-beta (Homo sapiens), Q8NCG7 | HEK293T DAGLB membrane lysate, EnzChek fluorogenic substrate | inhibition, % at 5.17 µM | actives 0.059% (n = 340,000) | AID 504411, 2011; in the data active means inhibition above about 34%;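 further: 0% = enzyme with vehicle and 100% = wells lacking enzyme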
# HTRA1 inh: HTRA1 serine protease inhibitors, primary screen, biochemical, fluorescence polarization, HTS; Q92743; recombinant HTRA1, FP-rhodamine activity-based probe; inhibition, % at 5.96 µM; actives 0.5% (n = 340,000); AID 504803, 2011; in the data active means inhibition above about 36%;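 further: 0% = enzyme with DMSO and 100% = wells lacking enzyme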
# mABHD4 FP: ABHD4 inhibitors, primary screen, biochemical, fluorescence polarization, mouse | purified mABHD4, FP-Rh probe fluorescence polarization | actives 0.54% (n = 370,000) | inhibition, % at 8.92 µM | (Lyso)-N-acylphosphatidylethanolamine lipase (Mus musculus), Q8VD66;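 active means inhibition exceeding the mean over every tested compound plus 3 SD, cut at about 30% in these data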;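 further: 0% = plate median of compound wells and 100% = S159A mutant with DMSO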
# Target sequence (Q8VD66 whole entry, looked up): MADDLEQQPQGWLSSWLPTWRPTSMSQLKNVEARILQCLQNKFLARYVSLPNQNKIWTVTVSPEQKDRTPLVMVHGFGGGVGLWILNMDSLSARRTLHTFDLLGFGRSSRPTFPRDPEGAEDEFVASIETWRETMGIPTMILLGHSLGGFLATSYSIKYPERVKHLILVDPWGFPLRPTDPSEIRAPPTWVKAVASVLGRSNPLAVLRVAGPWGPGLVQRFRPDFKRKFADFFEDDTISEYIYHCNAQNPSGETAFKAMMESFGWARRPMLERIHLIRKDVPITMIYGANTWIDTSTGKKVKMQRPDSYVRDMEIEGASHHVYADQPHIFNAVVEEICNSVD
#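 Assay system: mABHD4 protein; medium: HEPES pH 7.0, NaCl, Pluronic buffer; dosing: 8.92 µM, single dose; schedule: 45 min + 60 min at 25 °C; signal: FP readout, ex 525 nm / em 598 nm; read-out: normalized percent inhibition of probe labeling; repeats: single replicate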
# TCR CD3 inh: inhibitors of human TCR-CD3 interaction, primary screen, biochemical, fluorescence, TAMRA-labeled TCR probe; actives 0.37% (n = 360,000); AID 651800, 2012; inhibition, % at 9.4 µM; in the data active means inhibition above about 19%;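 further: recombinant mutant TCR 2C K166C tagged with TAMRA read by polarization; 0% = receptor in buffer alone and 100% = receptor with positive control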
# SIAE inh: human SIAE inhibitors, primary screen, biochemical, fluorescence polarization, FP-Rh probe, 1536-well HTS; inhibition, % at 9.66 µM; actives 0.69% (n = 370,000); SIAE FP-Rh probe binding; Sialate O-acetylesterase (Homo sapiens), Q9HAT2;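 active means inhibition above a cutoff: mean of compounds within the control limits plus 3 SD of those, cut at about 17% in these data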;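 further: 0% = plate median of compound wells and 100% = probe without SIAE protein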
# SIAE confirm: human SIAE inhibitors, retest, confirmation, biochemical, fluorescence polarization, FP-Rh probe, triplicate | shares compounds with SIAE inh | SIAE FP-Rh activity-based probe | inhibition, % at 9.66 µM | actives 13% (n = 2,300) | AID 1117263, 2014;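 active means mean inhibition of the replicates above the hit cutoff set in the primary screen, cut at about 17% in these data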;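 further: 0% = SIAE with DMSO and probe and 100% = probe without SIAE; inhibitors lower polarization as more probe stays unbound to SIAE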
# The depositor's hits bear a star; nt = no result shown.
SMILES,DAGLB inhibitor,HTRA1 inh,mABHD4 FP,TCR CD3 inh,SIAE inh,SIAE confirm
Nc1[nH]c(C(=O)c2ccc(Br)cc2)c(-c2ccc(Br)cc2)c1C(=O)NCCc1c[nH]c2ccccc12,nt,nt,18,2,5,nt
CCCn1c(Nc2ccccc2C)nc2ccccc21,1,-4,4,-6,37*,-3
CNc1ccc(OC)cc1-n1cnc(-c2ccc([N+](=O)[O-])cc2)c1,1,-2,2,2,20*,8
C[C@H]1CN([C@@H](C)CO)C(=O)CCCn2nncc2CO[C@@H]1CN(C)C(=O)Nc1ccccc1F,nt,nt,0,0,-2,nt
O=C(Nc1cccc(Cl)c1)NN(c1ccccc1)C1CCS(=O)(=O)C1 (configuration not stated),nt,nt,0,2,-3,nt
COc1ccc(OC(=O)Nc2ccccc2)cc1,1,-3,5,2,19*,2
Cc1cc(Br)c2nc(-c3ccc(Cl)cc3)c(Cc3cccc(Cl)c3)n2c1,nt,nt,-46,-3,-6,nt
CCOc1cc2nc(-c3ccc(OC)c(OC)c3)nc(NCCCN3CCOCC3)c2cc1OC,1,-11,-1,-9,-2,nt
O=C(NCC1CC1)c1ccc(Nc2nc3ccc(Br)cc3[nH]2)cc1,4,-11,23,4,25*,7
CC(OC(=O)c1cccc(Cl)c1)C(=O)NC1CCCCC1C (configuration not stated),-4,1,-1,4,-2,nt
COc1ccc(CN2C[C@@]3(O)CC[C@@H](O)[C@@H](OC)[C@@H]3[C@@](C)(O)[C@@H]2CC=C(C)C)cc1,nt,nt,-12,5,0,nt
COc1ccc(CN(C)CC(=O)Nc2ccccc2C(F)(F)F)c(OC)c1,-7,-1,13,7,20*,1
Nc1ccc(N=Nc2ccccc2)cc1[N+](=O)[O-],15,-3,12,-3,18*,3
CC[C@]12c3[nH]c4cc(-c5ccco5)ccc4c3CCN1C(=O)[C@@H](CC(=O)NCC13CC4CC(CC(C4)C1)C3)C[C@@H]2C(=O)N1CCN(C(=O)C2CC2)CC1,6,0,17,-4,4,nt
Cc1cc(NC(=O)CCc2c[nH]c3ccccc23)ccc1Oc1cccnc1,nt,nt,-3,-1,6,nt
O=C1CC(N2CCOCC2)=NC(=O)N1c1ccc(Br)cc1,nt,nt,4,nt,-5,nt
COc1ccc(Nc2ccnc3ccccc23)cc1,-1,5,-5,3,4,nt
O=C(c1cccc(Cl)c1)N1CCC2CC1c1cc(-c3ccccc3)ccc12 (configuration not stated),-10,-33,-3,2,-4,nt
Nc1sccc1C(=O)NCCN1CCOCC1,nt,nt,11,0,19*,2
C=CCn1c(SCC(N)=O)nnc1-c1ccc(C)cc1,nt,nt,6,nt,7,nt
FC(F)(F)C(F)(F)c1nnc2ccc(-n3ccnc3)nn12,0,5,8,8,17*,3
Cc1cc2ccccn2c1C(=O)c1cc([N+](=O)[O-])cc([N+](=O)[O-])c1,8,3,2,-4,3,nt
NC(=O)[C@@H]1CCCN1C(=O)[C@H]1O[C@@H](n2ccc(N)nc2=O)[C@H](O)[C@@H]1O,nt,nt,0,0,-1,nt
[C-]#[N+][C@H](O[C@@H]1O[C@H](CO)[C@@H](O)[C@H](O)[C@H]1O)c1ccccc1,3,-3,1,-9,-2,nt
Cc1[nH]nc2c1C(c1ccc(-c3ccc(Cl)cc3)o1)C(C#N)=C(N)O2 (configuration not stated),4,0,4,3,18*,-3
SMILES,DAGLB inhibitor,HTRA1 inh,mABHD4 FP,TCR CD3 inh,SIAE inh,SIAE confirm
CCOC(=O)N1CCC(NC(=O)C2CCN(C(=O)N3CC(C)Oc4ccc(C)cc43)CC2)CC1 (configuration not stated),0,1,-5,4,-8,nt
Cc1[nH]c2ccccc2c1/C=N/Nc1nc(N2CCCCC2)nc(N2CCCCC2)n1,0,3,21,1,18*,6
CCn1cnc2cc(NCc3cccs3)ccc21,0,3,3,3,21*,2
COC(=O)[C@]12C[C@H](CC(=O)NCCCN3CCCC3=O)C(=O)N(Cc3ccccc3)C1=C[C@H](C1CCCC1)O[C@@H]2C,nt,nt,2,7,-5,nt
O=S(=O)(CC1NCCc2ccccc21)NCc1ccc(F)cc1 (configuration not stated),nt,nt,-6,nt,-2,nt
COc1ccc(N2CC(=O)N(c3ccc(OC)c(OC)c3)CC2=O)cc1OC,-2,2,1,5,19*,-3
Cc1ccc(C(=O)NCC(c2ccco2)N2CCc3ccccc32)cc1C (configuration not stated),2,-16,-1,-2,-1,nt
COc1cc(S(=O)(=O)NCc2ccccc2)ccc1F,-2,-2,0,-5,19*,-3
O=C(NC1CCCC1)[C@@H]1CCCN1C(=O)[C@@H](NC(=O)N1CCOCC1)c1ccccc1,nt,nt,-4,6,-1,nt
COc1cc(C2c3c([nH]c(=O)[nH]c3=O)Nc3ccc4ccccc4c32)ccc1O (configuration not stated),4,8,15,4,30*,37*
COC(=O)[C@H](Cc1ccccc1)N1C[C@@H](N2CCC[C@H]2C)CS1(=O)=O,nt,nt,4,-4,6,nt
C=CCN1[C@@H](CC(C)C)COc2cccc(N3CCSCC3)c2S1(=O)=O,nt,nt,-1,nt,-1,nt
COC(=O)C1=C(C)N(C)C(=NCC2CC2)NC1c1cccc(F)c1 (configuration not stated),nt,nt,2,4,6,nt
Cc1cccc(NC(=O)CN2CCN(C(=O)C(C)Oc3ccc(C#N)cc3)CC2)c1C (configuration not stated),1,2,-1,6,20*,6
COC(=O)Oc1ccc(/C=N/NC(=O)CN(c2ccccc2Br)S(C)(=O)=O)cc1OC,2,8,-1,-1,22*,15
COc1ccc(CC(N)c2csc(NC(=O)Nc3ccc(OC)cc3)n2)cc1 (configuration not stated),nt,nt,5,-11,9,nt
O=C1NC(c2ccc(Br)cc2)c2c(-c3ccccc3)n[nH]c21 (configuration not stated),nt,nt,-3,2,0,nt
CCCCCCCC1CC(CSc2ncn[nH]2)OC1=O (configuration not stated),-4,-1,-5,3,1,nt
